In assay [1] the target is Cholinesterase (Equus caballus, UniProt P81908). Briefly: Inhibition of equine serum BuChE using butyrylthiocholine iodide as substrate pretreated for 5 mins followed by substrate addition measured after 5 mins by Ellman's method. Put shortly:
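Ellman assay in phosphate buffer pH 8.0. AChE (0.22 U/mL) or BuChE (0.06 U/mL) preincubated 5 min with inhibitor (0.01–100 μM final). DTNB then added, and the reaction started with ATC or BTC (0.075 M solution). IC50 reported as mean ± SD. Selectivity is IC50(BuChE)/IC50(AChE).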

Assay [2] can be described thus: Selectivity index, ratio of IC50 for equine serum BChE to IC50 for electric eel AChE. In a few lines:
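Ellman assay in phosphate buffer pH 8.0. AChE (0.22 U/mL) or BuChE (0.06 U/mL) preincubated 5 min with inhibitor (0.01–100 μM final). DTNB then added, and the reaction started with ATC or BTC (0.075 M solution). Absorbance read at 412 nm, 25 °C, 5 min after substrate. IC50 reported as mean ± SD. Selectivity is IC50(BuChE)/IC50(AChE).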

In assay [3] the target is T1, Amyloid-beta precursor protein (Homo sapiens, UniProt P05067). Briefly: Inhibition of self-mediated amyloid beta (1 to 42) (unknown origin) aggregation at 25 uM incubated for 48 hrs by thioflavin-T fluorescence assay relative to control. In a few lines:
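HFIP-pretreated Aβ1-42 taken up in DMSO (5 mM stock), diluted in 50 mM phosphate pH 7.4 (100 μM final). Incubated 48 h at 37 °C with or without compound at 25 μM. Samples diluted to 200 μl with 50 mM glycine-NaOH pH 8.0 and read by ThT fluorescence. Percent inhibition reported as mean ± SD.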

The target in assay [4] is Acetylcholinesterase (Electrophorus electricus, UniProt O42275). Briefly: Inhibition of electric eel AChE using acetylthiocholine iodide as substrate preincubated for 5 mins followed by substrate addition measured after 5 mins by Ellman's method. On the technique in general: DTNB colorimetry detects thiols as they appear.
The nature of assay [5]: Antioxidant activity assessed as AAPH-induced radical scavenging activity by measuring trolox equivalents for oxygen radical absorbance capacity measured up to 80 mins by ORAC-FL assay. In kind it is functional. In a few lines:
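Fluorescein (70 nM final) with test compound at eight concentrations (1–8 μM) in 75 mM phosphate buffer pH 7.4, preincubated 15 min at 37 °C. AAPH (12 mM final) then added and fluorescence read (ex 485/em 520 nm) for 80 min. Net AUC over blank regressed against concentration and converted to Trolox equivalents by standard curve (Trolox = 1). At least three runs.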

Assay [6] has as its target T1, Amyloid-beta precursor protein. Briefly: Inhibition of self-mediated amyloid beta (1 to 42) (unknown origin) fibril formation assessed as appearance of sparse fibrils at 25 uM after 48 hrs by transmission electron microscopic analysis.
Assay [7] shares this target. Briefly: Inhibition of self-mediated amyloid beta (1 to 42) (unknown origin) aggregation at 10 uM incubated for 48 hrs by thioflavin-T fluorescence assay relative to control. In a few lines: (§1)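 HFIP-pretreated Aβ1-42 from a DMSO stock was diluted in phosphate buffer (50 mM, pH 7.4). Peptide was incubated with or without inhibitor at 10, 15, 20 or 25 μM for 48 h at 37 °C. Samples were diluted to 200 μL with glycine–NaOH (50 mM, pH 8.0) and fibrils read by ThT fluorescence. Blanks lacking Aβ were run. IC50 was derived from the four concentrations.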

For assay [8] the target is unchanged. Briefly: Disaggregation of self-induced amyloid beta (1 to 42) (unknown origin) preformed fibrils measured after 24 hrs by ThT fluorescence assay relative to control. Put shortly:
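HFIP-pretreated Aβ1-42 taken up in DMSO (5 mM stock), diluted in 50 mM phosphate pH 7.4 (100 μM final). Peptide incubated 48 h at 37 °C, then compound or buffer added and incubated a further 24 h at 37 °C. Samples diluted to 200 μl with 50 mM glycine-NaOH pH 8.0 and read by ThT fluorescence. Peptide-free blanks run in parallel.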

Assay [9] in a line: Inhibition of Cu2+ induced amyloid beta (1 to 42) aggregation assessed as fluorescence intensity at 25 uM incubated for 24 hrs by Thioflavin T based fluorometric assay (reference value: 606.64 +/- 36.11 a.u.).
Assay [10] addresses T1, Amyloid-beta precursor protein. Briefly: Inhibition of self-mediated amyloid beta (1 to 42) (unknown origin) aggregation at 20 uM incubated for 48 hrs by thioflavin-T fluorescence assay relative to control. Put shortly:
as §1

For assay [11] the target is unchanged. Briefly: Inhibition of self-mediated amyloid beta (1 to 42) (unknown origin) aggregation incubated for 48 hrs by thioflavin-T fluorescence assay. In a few lines: as §1
A short description of assay [12]: Metal chelating activity assessed as compound-Fe2+ complex formation at 30 uM after 30 mins by UV-visible spectrophotometric analysis. Put shortly: (§2)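 UV absorption spectra (200–500 nm) were recorded over 30 min for compound (30 μM final) alone or with CuSO4 or FeSO4 (30 μM final). The medium was 20% (v/v) ethanol/buffer: 150 mM NaCl, 20 mM HEPES, pH 7.4.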

Assay [13] can be described thus: Metal chelating activity assessed as compound-Cu2+ complex formation at 30 uM after 30 mins by UV-visible spectrophotometric analysis. In a few lines:
as §2

A short description of assay [14]: Inhibition of Cu2+ induced amyloid beta (1 to 42) aggregation at 25 uM incubated for 24 hrs by Thioflavin T based fluorometric assay relative to control. Put shortly: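 Aβ1-42 was pretreated with HFIP, dried to a film, and held as a 5 mM DMSO stock. It was diluted in HEPES pH 6.6 with 150 μM NaCl, then incubated at 100 μM final with or without Cu2+ (100 μM final) for 48 h at 37 °C. Compounds were added at 25 μM final for 24 h at 37 °C. Samples (20 μL) were diluted to 200 μL glycine–NaOH (50 mM, pH 8.0) containing 5 μM ThT before reading fluorescence.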

Assay [15] deals with T1, Amyloid-beta precursor protein. Briefly: Inhibition of self-mediated amyloid beta (1 to 42) (unknown origin) aggregation at 15 uM incubated for 48 hrs by thioflavin-T fluorescence assay relative to control. Put shortly:
as §1

In assay [16] the target is Acetylcholinesterase (Electrophorus electricus) (UniProt O42275). Briefly: Mixed-type inhibition of electric eel AChE assessed as decreased Vmax with higher Km using varying levels of acetylthiocholine iodide as substrate pretreated for 5 mins followed by substrate addition by Lineweaver-Burk plot analysis. Put shortly:
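AChE kinetics by Ellman's method, with substrate varied at comparatively low concentrations. Inhibitor tested at 10, 20 and 40 nM. Inhibition type assigned from Lineweaver–Burk plots of 1/velocity versus 1/substrate.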

One may read the IC50 as the point on the concentration scale where inhibition reaches its midpoint. As a reminder, the inhibition is the relative decrease from the control value, in per cent.

Calls of active or inactive are those of the source. The rule behind the calls is not given here.

Cholinesterase, sequence (P81908 whole entry): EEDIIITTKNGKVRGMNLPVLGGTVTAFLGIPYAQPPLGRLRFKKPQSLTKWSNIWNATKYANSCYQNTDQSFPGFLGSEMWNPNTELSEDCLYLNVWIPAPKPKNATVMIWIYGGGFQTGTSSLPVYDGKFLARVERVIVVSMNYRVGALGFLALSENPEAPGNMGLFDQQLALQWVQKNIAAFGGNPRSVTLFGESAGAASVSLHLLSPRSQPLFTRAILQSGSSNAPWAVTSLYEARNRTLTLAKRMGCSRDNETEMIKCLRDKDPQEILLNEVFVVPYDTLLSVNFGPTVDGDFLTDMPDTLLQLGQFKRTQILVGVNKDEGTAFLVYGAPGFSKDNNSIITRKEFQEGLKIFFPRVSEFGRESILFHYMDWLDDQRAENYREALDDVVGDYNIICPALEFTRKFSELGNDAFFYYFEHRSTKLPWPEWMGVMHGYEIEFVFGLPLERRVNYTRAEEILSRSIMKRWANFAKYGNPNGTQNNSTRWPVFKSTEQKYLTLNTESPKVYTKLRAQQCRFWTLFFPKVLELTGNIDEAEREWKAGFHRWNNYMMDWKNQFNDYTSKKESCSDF
Acetylcholinesterase, sequence (O42275 whole entry): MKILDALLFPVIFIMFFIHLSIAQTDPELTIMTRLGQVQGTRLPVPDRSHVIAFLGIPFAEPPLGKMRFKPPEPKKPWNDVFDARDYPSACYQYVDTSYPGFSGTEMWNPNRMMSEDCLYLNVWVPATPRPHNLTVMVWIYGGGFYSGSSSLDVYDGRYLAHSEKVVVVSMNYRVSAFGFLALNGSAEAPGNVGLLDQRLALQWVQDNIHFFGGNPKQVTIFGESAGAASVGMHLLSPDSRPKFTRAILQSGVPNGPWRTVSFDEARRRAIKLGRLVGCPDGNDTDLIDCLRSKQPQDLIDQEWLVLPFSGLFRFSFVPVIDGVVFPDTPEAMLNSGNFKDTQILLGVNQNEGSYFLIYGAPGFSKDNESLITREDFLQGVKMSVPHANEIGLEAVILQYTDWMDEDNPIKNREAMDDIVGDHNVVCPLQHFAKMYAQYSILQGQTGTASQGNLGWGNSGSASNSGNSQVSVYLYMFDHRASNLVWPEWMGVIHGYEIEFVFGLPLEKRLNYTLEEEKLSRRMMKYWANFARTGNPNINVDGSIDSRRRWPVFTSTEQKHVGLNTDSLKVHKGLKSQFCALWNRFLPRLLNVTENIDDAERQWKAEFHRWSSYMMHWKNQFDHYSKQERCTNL
T1 sequence (P05067 whole entry): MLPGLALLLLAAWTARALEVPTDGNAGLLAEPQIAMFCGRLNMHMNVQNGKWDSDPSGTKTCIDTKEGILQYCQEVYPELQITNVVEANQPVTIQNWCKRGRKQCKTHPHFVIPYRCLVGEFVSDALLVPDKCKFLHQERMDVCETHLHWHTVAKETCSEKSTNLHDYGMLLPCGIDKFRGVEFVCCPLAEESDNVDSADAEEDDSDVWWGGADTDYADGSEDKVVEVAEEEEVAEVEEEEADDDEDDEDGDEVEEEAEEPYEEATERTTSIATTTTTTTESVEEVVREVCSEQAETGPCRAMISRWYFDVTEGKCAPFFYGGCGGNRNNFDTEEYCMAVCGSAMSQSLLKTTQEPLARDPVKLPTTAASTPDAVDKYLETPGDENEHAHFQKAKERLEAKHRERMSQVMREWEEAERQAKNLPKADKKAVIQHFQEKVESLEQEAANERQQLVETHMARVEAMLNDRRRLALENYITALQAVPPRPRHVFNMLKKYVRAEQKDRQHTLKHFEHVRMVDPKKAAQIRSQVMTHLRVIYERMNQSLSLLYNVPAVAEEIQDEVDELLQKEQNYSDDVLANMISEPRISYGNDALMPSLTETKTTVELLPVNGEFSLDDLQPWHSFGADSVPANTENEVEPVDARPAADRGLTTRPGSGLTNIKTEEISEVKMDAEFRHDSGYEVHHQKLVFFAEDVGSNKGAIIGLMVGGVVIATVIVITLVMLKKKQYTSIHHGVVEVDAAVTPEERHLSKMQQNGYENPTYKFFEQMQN
Acetylcholinesterase (Electrophorus electricus), sequence (O42275 24-633 limits assumed): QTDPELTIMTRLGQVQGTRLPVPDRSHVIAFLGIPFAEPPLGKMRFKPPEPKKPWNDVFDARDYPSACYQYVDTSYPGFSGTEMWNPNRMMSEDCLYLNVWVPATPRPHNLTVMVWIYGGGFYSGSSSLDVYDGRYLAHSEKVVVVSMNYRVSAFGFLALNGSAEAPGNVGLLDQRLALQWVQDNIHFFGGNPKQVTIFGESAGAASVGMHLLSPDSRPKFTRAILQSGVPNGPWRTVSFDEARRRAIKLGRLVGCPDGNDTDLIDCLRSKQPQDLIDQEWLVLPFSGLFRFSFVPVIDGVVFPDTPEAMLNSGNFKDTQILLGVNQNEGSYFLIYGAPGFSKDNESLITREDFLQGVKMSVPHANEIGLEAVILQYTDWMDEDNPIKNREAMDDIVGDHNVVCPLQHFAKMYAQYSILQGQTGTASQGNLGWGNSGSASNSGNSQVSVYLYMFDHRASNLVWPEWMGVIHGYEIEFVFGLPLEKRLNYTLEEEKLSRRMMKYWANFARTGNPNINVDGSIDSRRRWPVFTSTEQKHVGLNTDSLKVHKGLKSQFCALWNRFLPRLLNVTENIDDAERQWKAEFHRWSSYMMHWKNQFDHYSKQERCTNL

In the case of `Cc1cc(N2CCN(CC(=O)Nc3n[nH]c4ncccc34)CC2)n2ncnc2n1`, the figures for the IC50 in assay [1] and in [4] were above 100 µM and 0.022 µM, respectively. In addition, the Ratio IC50 in assay [2] is above 4550. In assay [3], this compound showed an inhibition of 43.4%. Also, in [5], the Activity is 0.216 µMequiv/µM.

Take `CCOC(=O)c1cnc2ccccc2c1N1CCN(CC(=O)Nc2n[nH]c3ncccc23)CC1`: the IC50 in assay [1] was above 100 µM; in assay [11] it was 15.7 µM; in assay [4] it was above 100 µM. Also, in assay [6], the inhibition entry was “Active”. Also, the inhibition came to 28.6% in assay [7]; 81.7% in [3]; 84.1% in assay [10]; 57% in assay [14]; 43.8% in assay [15]. Also, the Activity came to 61.6% in assay [8] and 0.274 µMequiv/µM in [5]. The Flu intensity in [9] came out at 261 a.u. Also, the result in assay [12] and in [13] was Active.

Turning to `CCOC(=O)c1cnc2ccc(C)cc2c1N1CCN(CC(=O)Nc2n[nH]c3ncccc23)CC1`, the half-inhibitory concentration (IC50) in assay [1] and in assay [4] was above 100 µM throughout. In addition, the Activity in [8] was found to be 52.1%; in assay [5], 0.271 µMequiv/µM. In assay [3], this compound came in with an inhibition of 69.3%.

Regarding `N#Cc1cccnc1N1CCN(CC(=O)Nc2n[nH]c3ncccc23)CC1`, the IC50 in assay [1] and in [4] was above 100 µM in each case. For the same compound, in assay [3], the inhibition is 40%. The Activity in [5] was 0.163 µMequiv/µM.

For the compound `O=C(CN1CCN(CC(=O)Nc2n[nH]c3ncccc23)CC1)Nc1n[nH]c2ncccc12`, the IC50 is above 100 µM in assay [1], 17.9 µM in assay [11] and 0.045 µM in assay [4]. In addition, the inhibition result in assay [6] and in [16] was “Active” each time. Moreover, the inhibition was 3.9% in [7]; 79.5% in assay [3]; 58% in assay [10]; 58.8% in assay [14]; 39.9% in assay [15]. The Activity came to 53.8% in assay [8] and 0.283 µMequiv/µM in assay [5]. The Ratio IC50 in assay [2] was above 2220. The Flu intensity in assay [9] was 250 a.u. Moreover, the result in assay [12] and in [13] was Active.

`O=C(CN1CCN(c2ccnc3cc(Cl)ccc23)CC1)Nc1n[nH]c2ncccc12`: the IC50 was above 100 µM in assay [1] and 0.012 µM in [4]. Moreover, in assay [2], the Ratio IC50 was above 8330. This compound gave an inhibition in [3] of 23.6%. In [5], the Activity came to 0.286 µMequiv/µM.

On to `O=C(CN1CCCCC1)Nc1n[nH]c2ncccc12`, for which the IC50 is above 100 µM in assay [1] and 0.0048 µM in assay [4]. Also, the Ratio IC50 in [2] was above 20800. This compound also yielded an inhibition in [3] of 50.6%. Besides, in [5], the Activity stood at 0.65 µMequiv/µM.

For `COc1cc(/C=C/C(=O)CC(=O)/C=C/c2ccc(O)c(OC)c2)ccc1O`, the inhibition result in [6] is “Active”. In addition, in [9], the Flu intensity came out at 333 a.u. The compound further had an inhibition in [14] of 45.2%.

Regarding `CN1CCN(CC(=O)Nc2n[nH]c3ncccc23)CC1`, the results for the concentration for half-maximal inhibition (IC50) in [1] and in assay [4] were above 100 µM and 0.0049 µM, respectively. Moreover, in assay [2], the Ratio IC50 is above 20400. This compound also displayed an inhibition in assay [3] of 50.9%. In addition, the Activity in assay [5] worked out at 0.362 µMequiv/µM.

Turning to `O=C(CN1CCOCC1)Nc1n[nH]c2ncccc12`, the IC50 in assay [1] is above 100 µM; in assay [4], 0.113 µM. In addition, the figures for the Activity in assay [8] and in [5] were 47.4% and 0.192 µMequiv/µM, respectively. Besides, the Ratio IC50 in [2] is above 885. The same compound showed an inhibition in assay [3] of 74.6%.

Values taken from ChEMBL document CHEMBL4393694, “A multifunctional therapeutic approach: Synthesis, biological evaluation, crystal structure and molecular docking of diversified 1H-pyrazolo[3,4-b]pyridine derivatives against Alzheimer's disease” (Eur J Med Chem, 2019).
